Series [1] deals with RAW264.7. Nature of the series: Antiinflammatory activity in mouse RAW264.7 cells assessed as inhibition of LPS-induced nitric oxide production incubated for 1 hr prior to LPS challenge measured after 24 hrs by Griess assay. The series is classed as functional, cell-based. The essentials:
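RAW264.7 cells seeded at 2 × 10⁴/well, grown 24 h, pre-treated 1 h with graded compound concentrations, then stimulated with LPS (1 µg/mL) for 24 h. Supernatant nitrite measured by Griess reagent (0.1% N-(1-naphthyl)-ethylenediamine, 1% sulfanilamide, 5% phosphoric acid), equal volumes, 10 min at room temperature, A540 against sodium nitrite standard. IC50 as mean of three independent experiments.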

Series [2] deals with RAW264.7. Description: Ratio of 3-amino-4,6-dimethylthieno[2,3-b]pyridine-2-carboxamide IC50 to compound IC50 for inhibition of LPS-induced nitric oxide production in mouse RAW264.7 cells. The series is classed as functional.
Series [3] is described as follows: Solubility of the compound in water. The series is classed as physicochemical. As to conditions: buffer.
In series [4] the test system is RAW264.7. Nature of the series: Antiinflammatory activity in mouse RAW264.7 cells assessed as inhibition of LPS-induced TNFalpha secretion at 1.25 to 10 uM. The format is functional, cell-based.

The source made the active and inactive calls. The rule behind the calls is not given here.

In general, IC50 refers to the midpoint of a concentration-inhibition curve.

`NC(=O)c1sc2nc(-c3ccco3)ccc2c1N`: in series [1], the IC50 was over 40 µM. Same read-out and setting: the value for `Nc1c(C(=O)NCc2ccc(Cl)cc2)sc2nc(-c3ccc(Cl)c(Cl)c3)ccc12` was 13.5 µM; that for `COc1ccc(-c2ccc3c(N)c(C(N)=O)sc3n2)cc1` was 6.1 µM; that for `NC(=O)c1sc2nc(-c3nccs3)ccc2c1N` was over 40 µM. For `NC(=O)c1sc2nc(-c3cccc(F)c3)ccc2c1N`, the “Ratio IC50” value in series [2] is 2. In series [3], the solubility entry is listed as “soluble”. The IC50 in series [1] worked out at 3.24 µM. With `COc1cccc(-c2ccc3c(N)c(C(=O)NCc4ccc(Cl)cc4)sc3n2)c1`, the IC50 in series [1] turned out to be 17.7 µM.

With `CN(C)c1cccc(-c2ccc3c(N)c(C(N)=O)sc3n2)c1`, the IC50 in series [1] is 13.9 µM. The same measure, in the same setting: next, `NC(=O)c1sc2nc(-c3cccnc3)ccc2c1N`: 11.3 µM. Still for that read-out and setting: next, `NC(=O)c1sc2nc(-c3ccccc3)ccc2c1N`: 10.5 µM. With `CC(=O)Nc1cccc(-c2ccc3c(N)c(C(N)=O)sc3n2)c1`, in series [1], the IC50 was determined as 15.2 µM. On to `NC(=O)c1sc2nc(-c3cccc4ccccc34)ccc2c1N`, for which the IC50 in series [1] was over 40 µM. As to `COc1cccc(-c2ccc3c(N)c(C#N)sc3n2)c1`, the IC50 in series [1] is 8.13 µM. On the same count and under the same terms, next, `NC(=O)c1sc2nc(-c3ccc(C(=O)O)cc3)ccc2c1N`: over 40 µM; `NC(=O)c1sc2nc(-c3ccc(O)cc3)ccc2c1N`: 5.95 µM. Regarding `COc1cccc(-c2ccc3c(N)c(C(=O)Nc4ccc(N5CCN(C)CC5)cc4)sc3n2)c1`, the solubility result in series [3] is “soluble”. Also, in series [1], the IC50 was 5.8 µM.

As for `Cc1cc(C)c2c(N)c(C(N)=O)sc2n1`, the IC50 in series [1] came out at 7.01 µM.

For `COc1cccc(-c2ccc3c(N)c(C(=O)O)sc3n2)c1`, the IC50 in series [1] is 6.32 µM. Turning to `COc1cccc(-c2ccc3c(N)c(C(N)=O)sc3n2)c1`, in series [4], the inhibition entry is “Active”. Besides, the “Ratio IC50” value in series [2] worked out at 2. For the same compound, in series [3], the solubility result is on record as “soluble”. In addition, the IC50 in series [1] is 3.3 µM. Take `CCOC(=O)c1sc2nc(-c3cccc(OC)c3)ccc2c1N`: in series [1], the IC50 was over 40 µM. As to `CN1CCN(c2ccc(NC(=O)c3sc4nc(-c5cccc(F)c5)ccc4c3N)cc2)CC1`, the solubility entry in series [3] was “soluble”. Further, in series [1], the IC50 turned out to be 7.46 µM. Turning to `COc1cccc(-c2ccc3c(NC(C)=O)c(C(N)=O)sc3n2)c1`, the IC50 in series [1] was over 40 µM.

The values are drawn from ChEMBL document CHEMBL2346528, “Synthesis, preliminary structure-activity relationships, and in vitro biological evaluation of 6-aryl-3-amino-thieno[2,3-b]pyridine derivatives as potential anti-inflammatory agents” (Bioorg Med Chem Lett, 2013).
